The source of these data is ChEMBL document CHEMBL4622841, “Structural modifications of indolinones bearing a pyrrole moiety and discovery of a multi-kinase inhibitor with potent antitumor activity” (Bioorg Med Chem, 2020).

Molecules are shown by their SMILES.

Data set [1] concerns MKN-74. The data set is described as follows: Induction of apoptosis in human MKN74 cells assessed as viable cells at 0.3 uM incubated for 72 hrs by Annexin-V-FITC/propidium iodide staining-based flow cytometric analysis (reference value: 76.84%). The data set is classed as functional. The conditions noted are these: MKN-74, 72 h, read-out: Activity.
Data set [2] deals with Platelet-derived growth factor receptor beta (Homo sapiens, UniProt P09619). The data set is described as follows: Inhibition of N-terminal GST-fused human PDGFRbeta cytoplasmic domain (557 to 1106 (end) residues) expressed in baculovirus expression system using FAM-labeled peptide and ATP as substrate preincubated for 10 mins followed by substrate addition measured after 1 hr by mobility shift assay.
Platelet-derived growth factor receptor beta, sequence (P09619 whole entry, the tested form may be a part): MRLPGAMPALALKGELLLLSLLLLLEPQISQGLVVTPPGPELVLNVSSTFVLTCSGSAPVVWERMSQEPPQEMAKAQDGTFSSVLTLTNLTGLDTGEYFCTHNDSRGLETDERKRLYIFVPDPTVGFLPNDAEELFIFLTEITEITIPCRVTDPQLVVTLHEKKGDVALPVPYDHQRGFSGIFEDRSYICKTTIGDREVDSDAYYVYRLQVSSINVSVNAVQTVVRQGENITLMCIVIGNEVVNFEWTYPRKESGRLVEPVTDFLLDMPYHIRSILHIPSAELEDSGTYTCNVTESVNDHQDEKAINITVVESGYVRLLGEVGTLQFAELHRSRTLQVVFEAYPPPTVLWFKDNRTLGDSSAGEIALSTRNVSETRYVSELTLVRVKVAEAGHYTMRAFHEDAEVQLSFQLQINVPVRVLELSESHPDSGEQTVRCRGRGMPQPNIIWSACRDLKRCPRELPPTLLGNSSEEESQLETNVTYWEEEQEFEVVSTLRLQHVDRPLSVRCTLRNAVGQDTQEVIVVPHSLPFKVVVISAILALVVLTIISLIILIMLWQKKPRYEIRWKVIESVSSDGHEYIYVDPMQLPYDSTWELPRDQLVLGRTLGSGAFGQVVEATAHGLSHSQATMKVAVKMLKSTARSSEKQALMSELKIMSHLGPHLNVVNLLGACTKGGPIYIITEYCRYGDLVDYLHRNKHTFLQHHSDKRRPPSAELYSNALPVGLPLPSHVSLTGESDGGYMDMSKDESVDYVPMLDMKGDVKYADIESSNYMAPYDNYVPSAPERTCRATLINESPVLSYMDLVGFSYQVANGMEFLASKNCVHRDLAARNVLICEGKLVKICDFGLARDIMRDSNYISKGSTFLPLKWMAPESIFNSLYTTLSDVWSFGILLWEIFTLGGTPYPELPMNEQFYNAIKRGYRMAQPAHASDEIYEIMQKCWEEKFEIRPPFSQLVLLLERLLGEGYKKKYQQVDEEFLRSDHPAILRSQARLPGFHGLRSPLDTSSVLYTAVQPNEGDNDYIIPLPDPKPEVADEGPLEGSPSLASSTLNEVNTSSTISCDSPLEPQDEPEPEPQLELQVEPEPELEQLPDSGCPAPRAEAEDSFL

Data set [3] addresses Vascular endothelial growth factor receptor 1 (Homo sapiens, UniProt P17948). As to the kind of experiment: Inhibition of GST-tagged human recombinant VEGFR1 cytoplasmic domain (781 to 1338 residues) expressed in baculovirus expression system using FAM-labeled peptide and ATP as substrate preincubated for 10 mins followed by substrate addition measured after 1 hr by mobility shift assay.

For data set [4], the target named is Mast/stem cell growth factor receptor Kit (Homo sapiens, UniProt P10721). As to the kind of experiment: Inhibition of c-Kit (unknown origin) using FAM-labeled peptide and ATP as substrate preincubated for 10 mins followed by substrate addition measured after 1 hr by mobility shift assay.
Mast/stem cell growth factor receptor Kit, sequence (P10721 whole entry): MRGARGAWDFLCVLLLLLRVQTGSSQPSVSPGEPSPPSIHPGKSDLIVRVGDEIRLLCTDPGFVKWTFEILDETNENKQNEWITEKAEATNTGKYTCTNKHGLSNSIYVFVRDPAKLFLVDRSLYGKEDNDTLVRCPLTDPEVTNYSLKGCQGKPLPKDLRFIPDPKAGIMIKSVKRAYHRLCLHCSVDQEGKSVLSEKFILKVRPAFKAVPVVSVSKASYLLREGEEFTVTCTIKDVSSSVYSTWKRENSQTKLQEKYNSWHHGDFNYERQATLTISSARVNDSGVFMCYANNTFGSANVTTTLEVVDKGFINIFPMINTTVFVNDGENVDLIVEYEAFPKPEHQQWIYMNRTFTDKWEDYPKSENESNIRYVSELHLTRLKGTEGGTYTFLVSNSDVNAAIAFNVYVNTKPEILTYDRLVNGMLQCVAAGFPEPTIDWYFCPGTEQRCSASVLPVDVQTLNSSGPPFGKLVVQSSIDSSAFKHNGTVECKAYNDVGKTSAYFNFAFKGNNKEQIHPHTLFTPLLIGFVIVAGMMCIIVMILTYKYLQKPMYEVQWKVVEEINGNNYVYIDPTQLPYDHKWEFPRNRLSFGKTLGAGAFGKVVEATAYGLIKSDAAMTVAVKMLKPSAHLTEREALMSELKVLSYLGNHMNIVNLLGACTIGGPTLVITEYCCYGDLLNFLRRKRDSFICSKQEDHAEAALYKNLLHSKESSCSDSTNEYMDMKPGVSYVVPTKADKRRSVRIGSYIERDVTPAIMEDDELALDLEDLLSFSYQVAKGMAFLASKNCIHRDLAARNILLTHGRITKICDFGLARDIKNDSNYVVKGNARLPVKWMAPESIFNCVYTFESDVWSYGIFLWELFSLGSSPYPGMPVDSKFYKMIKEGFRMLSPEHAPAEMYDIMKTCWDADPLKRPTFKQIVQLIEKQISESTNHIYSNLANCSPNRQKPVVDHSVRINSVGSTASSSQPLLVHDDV
Data set [5] has as its system MKN-74. The data set is described as follows: Inhibition of colony formation in human MKN74 cells at 1 uM measured after 14 days by crystal violet staining-based assay. It is filed as functional. To be noted: MKN-74, 336 h.
Another data set has as its system HEK-293T. The data set is described as follows: Induction of apoptosis in human HEK293T cells by Annexin-V-FITC/propidium iodide staining-based flow cytometric analysis. It is filed as cell-based.
For data set [6], the system named is HT-29. As to the kind of experiment: Induction of apoptosis in human HT-29 cells assessed as late apoptotic cells at 0.3 uM incubated for 72 hrs by Annexin-V-FITC/propidium iodide staining-based flow cytometric analysis (reference value: 6.12%). It is filed as functional. (In general: In flow cytometry, cells or beads pass a laser one at a time.)
In data set [7] the test system is HT-29. As to the kind of experiment: Induction of apoptosis in human HT-29 cells assessed as late apoptotic cells at 1 uM incubated for 72 hrs by Annexin-V-FITC/propidium iodide staining-based flow cytometric analysis (reference value: 6.12%). It is filed as functional.
The subject of data set [8] is MKN-74. As to the kind of experiment: Induction of apoptosis in human MKN74 cells assessed as early apoptotic cells at 1 uM incubated for 72 hrs by Annexin-V-FITC/propidium iodide staining-based flow cytometric analysis (reference value: 1.98%). The data set is classed as functional.
The subject of data set [9] is MKN-74. The data set is described as follows: Induction of apoptosis in human MKN74 cells assessed as late apoptotic cells at 1 uM incubated for 72 hrs by Annexin-V-FITC/propidium iodide staining-based flow cytometric analysis (reference value: 12.42%). It is filed as functional.
The test system of data set [10] is MKN-74. The data set is described as follows: Induction of apoptosis in human MKN74 cells assessed as early apoptotic cells at 3 uM incubated for 72 hrs by Annexin-V-FITC/propidium iodide staining-based flow cytometric analysis (reference value: 1.98%). The data set is classed as functional.
In data set [11] the test system is HepG2. The data set is described as follows: Induction of apoptosis in human HepG2 cells assessed as early apoptotic cells at 3 uM incubated for 72 hrs by Annexin-V-FITC/propidium iodide staining-based flow cytometric analysis (reference value: 1.08%). The data set is classed as functional.
In data set [12] the test system is HepG2. As to the kind of experiment: Induction of apoptosis in human HepG2 cells assessed as late apoptotic cells at 3 uM incubated for 72 hrs by Annexin-V-FITC/propidium iodide staining-based flow cytometric analysis (reference value: 2.89%). The data set is classed as functional.
Data set [13] is described as follows: Toxicity in nu/nu mouse xenografted with human HT-29 cells assessed as effect on body weight at 100 mg/kg, po qd for 18 days. The data set is classed as organism-based. The conditions noted are these: in vivo, 432 h. The method, boiled down:
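Female nu/nu mice, 4–6 weeks old, implanted subcutaneously in the right flank with HT-29 cells (2×10⁶/mL). Once tumours reached 200 mm³, mice randomised to groups (n = 6) and dosed orally once daily at 100 mg/kg for 18 days. Body weight monitored during treatment. Results given as mean ± SD.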
A general note: Xenograft models place foreign cells or tissue in a host animal.

For data set [14], the system named is MKN-74. The data set is described as follows: Induction of apoptosis in human MKN74 cells assessed as viable cells at 3 uM incubated for 72 hrs by Annexin-V-FITC/propidium iodide staining-based flow cytometric analysis (reference value: 76.84%). The conditions noted are these: MKN-74, 72 h, read-out: Activity. It is filed as functional.

Vascular endothelial growth factor receptor 1, sequence (P17948 whole entry, the tested form may be a part): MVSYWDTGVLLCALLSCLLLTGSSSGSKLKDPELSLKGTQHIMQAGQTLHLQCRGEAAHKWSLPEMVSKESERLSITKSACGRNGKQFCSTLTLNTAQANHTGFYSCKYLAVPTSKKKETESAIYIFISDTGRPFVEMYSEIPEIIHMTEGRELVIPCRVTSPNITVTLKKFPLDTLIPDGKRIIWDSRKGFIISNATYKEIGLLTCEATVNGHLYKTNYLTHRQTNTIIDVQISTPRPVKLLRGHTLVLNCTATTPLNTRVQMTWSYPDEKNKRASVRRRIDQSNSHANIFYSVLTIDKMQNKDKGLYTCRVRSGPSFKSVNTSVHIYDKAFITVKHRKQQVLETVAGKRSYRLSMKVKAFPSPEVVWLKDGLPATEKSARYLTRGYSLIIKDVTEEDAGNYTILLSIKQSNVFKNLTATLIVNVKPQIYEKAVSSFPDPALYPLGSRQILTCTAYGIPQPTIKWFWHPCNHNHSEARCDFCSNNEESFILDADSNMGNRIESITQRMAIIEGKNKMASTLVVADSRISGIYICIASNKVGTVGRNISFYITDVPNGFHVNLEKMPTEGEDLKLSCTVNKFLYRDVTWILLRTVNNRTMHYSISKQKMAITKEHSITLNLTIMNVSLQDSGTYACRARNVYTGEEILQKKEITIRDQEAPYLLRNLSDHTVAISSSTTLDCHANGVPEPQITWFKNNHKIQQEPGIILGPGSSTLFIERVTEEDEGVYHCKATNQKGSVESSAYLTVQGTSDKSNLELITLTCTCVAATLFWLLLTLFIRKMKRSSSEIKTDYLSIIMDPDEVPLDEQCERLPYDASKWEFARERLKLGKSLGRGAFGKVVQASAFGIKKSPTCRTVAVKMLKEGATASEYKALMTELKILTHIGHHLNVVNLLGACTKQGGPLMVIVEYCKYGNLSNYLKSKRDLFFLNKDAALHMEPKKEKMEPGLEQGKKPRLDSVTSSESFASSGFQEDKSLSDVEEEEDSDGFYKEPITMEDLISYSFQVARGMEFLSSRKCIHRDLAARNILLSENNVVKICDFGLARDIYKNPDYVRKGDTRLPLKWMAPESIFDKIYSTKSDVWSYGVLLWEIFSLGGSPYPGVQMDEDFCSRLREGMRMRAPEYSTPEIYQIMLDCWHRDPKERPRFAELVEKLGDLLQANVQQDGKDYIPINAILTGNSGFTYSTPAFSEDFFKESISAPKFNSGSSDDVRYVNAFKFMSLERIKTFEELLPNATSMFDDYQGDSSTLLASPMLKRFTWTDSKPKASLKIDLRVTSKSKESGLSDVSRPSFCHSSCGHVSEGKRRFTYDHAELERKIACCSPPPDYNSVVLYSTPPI

One may read the IC50 as the concentration that inhibits the measured activity by half. A word on the inhibition: it is the relative decrease from the control value, in per cent. Lower therefore signals little suppression. Turning to `COC(=O)c1ccc2c(c1)NC(=O)/C2=C(\Nc1ccc(-n2c(C)ccc2CN2CCN(C)CC2)cc1)c1ccccc1`, the viability at 0.3 µM with MKN-74 [1] was determined as 73.5%. Besides, the results for the IC50 in data set [2], in data set [3] and in data set [4] were 9.9 nM, 31 nM and 17 nM, respectively. In the data set on MKN-74 [5], this compound yielded an inhibition at 1 µM of 100%. For the same compound, the Activity result in the data set with HEK-293T was “Non-Toxic”; in the data set on HT-29 [6], 11.99%; with HT-29 [7], 37.8%; in the data set with MKN-74 [8], 5.73%; in the data set on MKN-74 [9], 22.1%; in the data set on MKN-74 [10] it was 8.01%. Moreover, the Activity was 16.52% with HepG2 [11], 64.56% in the data set with HepG2 [12] and “Non-Toxic” in data set [13]. The viability at 3 µM in the data set on MKN-74 [14] amounted to 8.53%.
